Assays:
TLR2 [1] = target: T1, TLR2 (Homo sapiens, UniProt O60603); test: NF-κB induction; type: cell-based
Method in brief: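 HEK293 cells stably transfected with TLR2, MD2, CD14 and a secreted alkaline phosphatase (sAP) reporter under NF-κB/AP-1 promoters. Cells were kept in selection medium with zeocin and normocin. They were grown in 384-well plates to confluency, then given graded concentrations of stimuli. Supernatant sAP, taken as proportional to NF-κB induction, was read at 620 nm with an alkaline phosphatase-specific chromogen in detection medium.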
Target sequence in this assay (O60603 21-784): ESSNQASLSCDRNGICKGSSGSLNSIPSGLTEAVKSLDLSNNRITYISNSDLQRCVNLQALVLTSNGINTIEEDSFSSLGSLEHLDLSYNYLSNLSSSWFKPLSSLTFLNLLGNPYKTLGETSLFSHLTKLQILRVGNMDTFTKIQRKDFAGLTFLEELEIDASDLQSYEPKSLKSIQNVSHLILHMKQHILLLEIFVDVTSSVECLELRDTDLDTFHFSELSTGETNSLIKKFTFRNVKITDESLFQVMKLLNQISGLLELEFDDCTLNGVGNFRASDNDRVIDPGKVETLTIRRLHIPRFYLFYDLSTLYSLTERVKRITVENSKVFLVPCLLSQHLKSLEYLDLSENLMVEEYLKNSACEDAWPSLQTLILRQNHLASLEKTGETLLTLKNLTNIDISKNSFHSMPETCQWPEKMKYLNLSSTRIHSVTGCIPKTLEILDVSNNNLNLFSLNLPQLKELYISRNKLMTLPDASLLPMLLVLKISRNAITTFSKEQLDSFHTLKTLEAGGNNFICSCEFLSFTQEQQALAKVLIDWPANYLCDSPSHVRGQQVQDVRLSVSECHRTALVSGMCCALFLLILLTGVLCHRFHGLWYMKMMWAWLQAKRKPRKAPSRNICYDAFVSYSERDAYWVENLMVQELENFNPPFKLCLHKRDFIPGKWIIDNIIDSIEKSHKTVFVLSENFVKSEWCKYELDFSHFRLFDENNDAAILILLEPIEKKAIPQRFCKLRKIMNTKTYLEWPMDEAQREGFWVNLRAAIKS
Target sequence in this assay (Q9Y2C9 32-796 partner): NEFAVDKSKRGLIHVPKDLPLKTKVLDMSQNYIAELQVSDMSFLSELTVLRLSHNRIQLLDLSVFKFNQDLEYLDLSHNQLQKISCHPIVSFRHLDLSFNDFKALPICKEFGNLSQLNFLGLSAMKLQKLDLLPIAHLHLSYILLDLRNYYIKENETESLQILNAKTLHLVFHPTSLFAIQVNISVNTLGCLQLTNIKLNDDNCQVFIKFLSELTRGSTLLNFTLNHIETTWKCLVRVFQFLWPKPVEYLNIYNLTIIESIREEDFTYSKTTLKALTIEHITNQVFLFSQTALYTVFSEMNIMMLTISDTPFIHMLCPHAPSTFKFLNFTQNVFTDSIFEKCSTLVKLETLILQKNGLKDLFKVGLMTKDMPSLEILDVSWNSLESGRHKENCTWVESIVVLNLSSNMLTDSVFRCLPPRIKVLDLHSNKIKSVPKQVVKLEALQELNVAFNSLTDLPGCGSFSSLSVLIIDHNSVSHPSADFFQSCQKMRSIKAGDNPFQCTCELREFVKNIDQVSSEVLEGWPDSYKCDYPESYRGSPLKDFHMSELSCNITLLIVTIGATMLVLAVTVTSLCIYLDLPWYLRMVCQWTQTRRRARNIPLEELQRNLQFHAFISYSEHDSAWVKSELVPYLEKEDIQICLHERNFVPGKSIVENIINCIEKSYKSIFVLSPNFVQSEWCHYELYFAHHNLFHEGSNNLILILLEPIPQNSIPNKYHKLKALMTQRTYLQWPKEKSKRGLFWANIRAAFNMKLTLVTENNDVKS

TLR2 [2] = target: T1, TLR2; test: Test of compounds as TLR2 receptor antagonists; type: cell-based
Target sequence in this assay (O60603 21-784): as the sequence (O60603 21-784) above

[3] = system: patients with inoperable carcinoma of the pancreas; settings: single intraoperative 20–30 μg intratumoral injection; cited from earlier work
rabbits = test: Fever response / acute toxicity in rabbits; type: in vivo, rabbit; settings: dose of 100 ng/kg, manuscript in preparation
murine cells = settings: cited from earlier work

Compound | TLR2 agonistic activity (in words) (TLR2 [1]; human TLR2 reporter gene assay) | Activity as TLR2 receptor antagonist (TLR2 [2]) | also measured
CCCCCCCCCCCCCCCC(=O)OC[C@@H](CSCCN)OC(=O)CCCCCCCCCCCCCCC [Compound 6b, (S)-3-(2-aminoethylthio)propane-1,2-diyl dipalmitate] | completely inactive | inactive | 
MALP-2 |  |  | Efficacy (survival) [3]: efficacious in prolonging survival; Tolerability [3]: well-tolerated
CCCCCCCCCCCCCCCC(=O)OC[C@H](COCC(N)C(=O)N[C@@H](CO)C(=O)OC)OC(=O)CCCCCCCCCCCCCCC (stereo partly drawn) [Compound 21a, (S)-3-(2-amino-3-((S)-3-hydroxy-1-methoxy-1-oxopropan-2-ylamino)-3-oxopropoxy)propane-1,2-diyl dipalmitate] |  | inactive | 
CCCCCCCCCCCCCCCC(=O)OC[C@H](CSC[C@H](N)C(=O)OC)OC(=O)CCCCCCCCCCCCCCC [Compound 11, (R)-3-((R)-2-amino-3-methoxy-3-oxopropylthio)propane-1,2-diyl dipalmitate] | weakly TLR2-agonistic |  | 
CCCCCCCCCCCCCCCC(=O)OC[C@@H](CSCCNC(=O)[C@H](N)CO)OC(=O)CCCCCCCCCCCCCCC [Compound 8b, (S)-3-(2-((R)-2-amino-3-hydroxypropanamido)ethylthio)propane-1,2-diyl dipalmitate] | only 8a was active |  | 
lipopolysaccharide [LPS] |  |  | Fever response (rabbits): robust fever response; Secretion of chemokines (murine cells): potently induced the secretion of a similar pattern of chemokines
CCCCCCCCCCCCCCCC(=O)N[C@H](COC(=O)CCCCCCCCCCCCCCC)CSC[C@H](N)C(=O)N[C@@H](CO)C(=O)OC.O=C(O)C(F)(F)F [Compound 37, (R)-3-((R)-2-amino-3-((S)-3-hydroxy-1-methoxy-1-oxopropan-2-ylamino)-3-oxopropylthio)-2-palmitamidopropyl palmitate] | partially active | inactive | TLR2 agonistic activity relative to reference lipopeptide PAM2CSK4 (TLR2 [1]; compared with PAM2CSK4): weaker by about three orders of magnitude
CCCCCCCCCCCCCCCC(=O)OC[C@H](COCC(N)C(=O)N[C@H](CO)C(=O)OC)OC(=O)CCCCCCCCCCCCCCC (stereo partly drawn) [Compound 21b, (S)-3-(2-amino-3-((R)-3-hydroxy-1-methoxy-1-oxopropan-2-ylamino)-3-oxopropoxy)propane-1,2-diyl dipalmitate] |  | inactive | TLR2 agonistic activity (in words) (TLR2 [1]; at the highest concentration tested): inactive
CCCCCCCCCCCCCCCC(=O)NC[C@H](CSC[C@H](N)C(=O)N[C@@H](CO)C(=O)OC)NC(=O)CCCCCCCCCCCCCCC [Compound 45, (S)-methyl 2-((R)-2-amino-3-((R)-2,3-dipalmitamidopropylthio)-propanamido)-3-hydroxypropanoate] | completely inactive | inactive | 
CCCCCCCCCCCCCCCC(=O)OC[C@H](CSCCN)OC(=O)CCCCCCCCCCCCCCC [Compound 6a, (R)-3-(2-aminoethylthio)propane-1,2-diyl dipalmitate] | weakly active | inactive | IC50 (TLR2 [1]): 1000 nM
CCCCCCCCCCCCCCCCOC[C@H](CSC[C@H](N)C(=O)N[C@@H](CO)C(=O)OC)OCCCCCCCCCCCCCCCC [Compound 28, (S)-methyl 2-((R)-2-amino-3-((R)-2,3-bis(hexadecyloxy)propylthio)propanamido)-3-hydroxypropanoate] | entirely inactive | inactive | 

— paper PMC2859677 (Journal of medicinal chemistry, 2010)
